Measurements reported in publication PMC5384256 (Bioconjugate chemistry, 2015).
“And” between values parts separate entries of the source, which are not always exact repeats. Identical values can stand only once. Where no end group is shown, it is not given here. Cy5.5 = Cy5.5 fluorophore

Legend:
dysplastic polyps = settings: FITC-labeled, topical application, patients; cited from earlier work
Flo1-HER2 cells = assay: Confocal microscopy of FITC-labeled lead peptides with Flo1-HER2 cells; assay type: cell-based; settings: 10 μM, 4 °C, 1 h, quadruplicate, data log base 2
In short: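 Flo1-HER2 cells (DMEM + G418) and Q-hTERT control cells (Keratinocyte-SFM), ~7500 cells on coverslips, were grown to ~70% confluence and washed with cold PBS. They got 10 μM FITC-labeled peptide for 1 h at 4 °C, were washed 3×, fixed in ice-cold 4% PFA for 10 min and mounted with DAPI. Confocal imaging used a 63× oil objective, in quadruplicate.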

p-HER2 = assay: Western blot p-HER2, SKBR3 cells; assay type: cell-based, Human; settings: 48 h
In short: (§1)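 SKBR3 cells (McCoy's) in 6-well plates at ~60% confluence got unlabeled test peptide at 5 or 100 μM. A tyrosine kinase inhibitor positive control was used at 1–1000 nM, alongside 1% DMSO and untreated controls. Cells were harvested at 48 h for Western blot. Antibodies covered total HER2, AKT and ERK1/2, phospho-HER2 (Tyr1248), phospho-AKT (pS473), phospho-ERK1/2 and tubulin.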

p-AKT = assay: Western blot p-AKT, SKBR3 cells; assay type: cell-based, Human; settings: 48 h
In short: as §1

p-ERK = assay: Western blot p-ERK, SKBR3 cells; assay type: cell-based, Human; settings: 48 h
In short: as §1

HER2 on HT29 cells [1] = assay: Apparent association time constant by flow cytometry; assay type: binding, Human; settings: 5 μM KSP*-Cy5.5, 4 °C, 0-60 min, from k = 0.14 min^−1
HER2 on HT29 cells [2] = assay: Confocal fluorescence microscopy, HT29 cells; assay type: cell-based, Human; settings: peptides 5 μM, 30 min, 4 °C
In short: (§2)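 Cells were cultured at 37 °C, 5% CO2 with 10% FBS and 1% pen/strep: HT29 in McCoy's, SW480 in DMEM. After a PBS wash, cells got 5 μM Cy5.5-labeled test or control peptide for 30 min at 4 °C, were washed 3×, fixed in ice-cold 4% PFA for 10 min and mounted with DAPI. Imaging used Cy5.5 and DAPI filters. Intensities were quantified from 3 independent images.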

HER2 on SW480 cells = assay: Confocal fluorescence microscopy, SW480 cells; assay type: cell-based, Human; settings: peptides 5 μM, 30 min, 4 °C
In short: as §2

HER2 on HT29 cells [3] = assay: siRNA knockdown of HER2, HT29 cells; assay type: cell-based, Human; settings: HT29 siCL vs siHER2; confocal; average of 3 images
In short: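 HT29 cells were seeded at 30% confluence in McCoy's 5A with 10% FBS and no antibiotics. Next day they were transfected with HER2-targeting siRNA or a nontargeting pool, and knockdown was confirmed by Western blot. Cy5.5-labeled test peptide and AF488 anti-HER2 binding were imaged confocally, with intensities quantified from 3 independent images.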

HER2 on HT29 cells [4] = assay: Co-localization of peptide and anti-HER2 antibody binding, HT29 cells; assay type: cell-based, Human; settings: KSP*-Cy5.5 5 μM, 1 h, 4 °C, then anti-HER2 and AF488 secondary
In short: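 HT29 cells got 5 μM Cy5.5-labeled test peptide first (1 h, 4 °C), at under 10 μM to limit interference with antibody binding. Cells were washed, fixed in 4% PFA for 5 min, then stained with primary anti-HER2 and AF488 secondary. Co-localization was scored as Pearson's correlation coefficient.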

[5] = test system: HER2 in colonic adenomas of CPC;Apc mice; assay: In vivo NIR endoscopic imaging of mouse colonic dysplasia, topical peptide; settings: topical 100 μM, 1.5 mL
In short: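 Cy5.5-labeled peptides, 100 μM in 1.5 mL, were delivered into the colon through the endoscope instrument channel and left 5 min. The colon was rinsed 3× with tap water before NIR imaging with a small animal endoscope. Imaging was repeated 2–3 days later with the control peptide. Target-to-background ratios came from mean ROI intensities.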

[6] = test system: HER2 in colonic adenomas of CPC;Apc mice; assay: In vivo NIR endoscopic imaging of mouse colonic dysplasia, systemic peptide; settings: n = 4, i.v. tail vein, 200 μL of 300 μM
In short: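 Isoflurane-anaesthetized CPC;Apc mice received 200 μL of 300 μM Cy5.5-labeled test peptide via tail vein. NIR endoscopy was done before injection for baseline, then after injection until maximum signal. The adenoma-to-normal intensity ratio came from regions of interest at each time point.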

[7] = test system: HER2 overexpressed by mouse colonic dysplasia; assay: Peptide immunofluorescence on mouse colonic adenoma sections; settings: 2 μM, 10 min, RT, confocal
In short: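 Serial 5-μm sections of formalin-fixed mouse colonic adenoma were incubated with 2 μM Cy5.5-labeled test or control peptide for 10 min at RT. Sections were washed 3× with PBS and mounted with DAPI for confocal imaging. Adjacent sections were H&E stained.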

[8] = test system: HER2 overexpressed by human proximal colonic neoplasia; assay: Peptide immunofluorescence on FFPE human proximal colon specimens; settings: KSP*-Cy5.5 5 μM, 10 min, RT
In short: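 FFPE 5-μm sections were deparaffinized, then antigen-retrieved in 10 mM sodium citrate, 0.05% Tween, pH 6.0, at boiling then sub-boiling for 15 min. They were blocked with protein serum for 15 min at RT and stained with 5 μM Cy5.5-labeled test peptide for 10 min at RT. After PBS washes, anti-HER2 was applied overnight at 4 °C. Mean intensity was read from three 20×20 μm² epithelial boxes per image, avoiding saturated regions. Analysis used log2 transform if needed, one-way ANOVA with Tukey comparisons, and Pearson's coefficient for co-localization.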

[9] = target: Human epidermal growth factor receptor 2 (HER2), endogenous on human cells and tissue (human, UniProt P04626 23-1255); assay: flow cytometry on cells
[10] = lapatinib 1, 25, 100, 1000 nM, concentration dependent
[11] = human proximal colon FFPE, n = 30, mean ± sem

Molecule: VRPMPLQ
- Binding in vivo on dysplastic polyps (dysplastic polyps): specific binding was validated

Molecule: KSPNPRF
- Mean fluorescence intensity (rank among top 5 peptides) (Flo1-HER2 cells): highest mean fluorescence intensity

Molecule: CS(=O)(=O)CCNCc1ccc(-c2ccc3ncnc(Nc4ccc(OCc5cccc(F)c5)c(Cl)c4)c3c2)o1 [lapatinib, reference compound]
- Expression of p-HER2 (p-HER2; [10]): reduced expression
- Expression of p-AKT (p-AKT; [10]): reduced expression
- Expression of p-ERK (p-ERK; [10]): reduced expression

Molecule: KSPNPRF [KSP*]
- Apparent association time constant, as time (HER2 on HT29 cells [1]): 7.1 min
- Phosphorylation of HER2 (p-HER2) (p-HER2; KSP* 5 and 100 μM, Tyr1248): no change
- Phosphorylation of AKT (p-AKT) (p-AKT; KSP* 5 and 100 μM, pS473): no change
- Phosphorylation of ERK (p-ERK) (p-ERK; KSP* 5 and 100 μM): no change

Molecule: KSPNPRF [KSP*-Cy5.5]
- Binding to cell surface (HER2 on HT29 cells [2]): binds to the surface
- Binding to cell surface (HER2 on SW480 cells): binds to the surface
- Binding to siCL treated control cells compared to siHER2 knockdown cells (HER2 on HT29 cells [3]): significantly greater
- Co-localization with anti-HER2-AF488, Pearson's coefficient (HER2 on HT29 cells [4]): 0.74
- Apparent association time constant, as time (HER2 on HT29 cells [1]): 7.1 min and 7.14 min
- NIR fluorescence at flat adenoma [5]: increased intensity with visible crypt-like structures
- NIR fluorescence at polypoid adenoma [5]: increased intensity
- Time of peak T/B ratio (mean intensity) [6]: 100 min
- Staining of normal colon [7]: Minimal staining
- Co-localization with anti-HER2-AF488, Pearson's correlation coefficient ([8]; human colonic dysplasia, then anti-HER2): 0.50
- Mean fluorescence intensity, hyperplastic polyps ([8]; human proximal colon FFPE, n = 12, mean ± sem): 0.12 ± 0.08
- Mean fluorescence intensity, sessile serrated adenomas ([8]; human proximal colon FFPE, n = 13, mean ± sem): 6.07 ± 0.73
- Mean fluorescence intensity, normal [8, 11]: 2.72 ± 0.31
- Mean fluorescence intensity, sporadic adenomas [8, 11]: 11.9 ± 0.61

Molecule: PPSNFKR [PPS*-Cy5.5]
- Binding to cell surface (HER2 on HT29 cells [2]): minimal binding
- Binding to cell surface (HER2 on SW480 cells): minimal binding
- NIR fluorescence at flat adenoma [5]: minimal signal
- NIR fluorescence at polypoid adenoma [5]: minimal signal
- Staining of normal colon [7]: Minimal staining

Molecule: KSPNPRFGGGSK(Cy5.5)-NH2 [KSP*-Cy5.5 (KSPNPRF peptide labeled with Cy5.5 via a GGGSK linker)]
- Kd [9]: 21 nM
